Converted amounts (≈) assume the structure as drawn. The source made the active and inactive calls. No cut-off for these calls is given here.
What was measured:
Helicobacter pylori [1] = assay: Inhibition of Helicobacter pylori FabZ at 50 uM
Procedure, shortened: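 HpFabZ activity read spectrophotometrically as the A260 decrease during crotonoyl-CoA conversion to β-hydroxybutyryl-CoA. Single inhibitor level of 50 µM, compound in 1% DMSO preincubated with enzyme for 1 h before assay start.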

Helicobacter pylori [2] = assay: Antimicrobial activity against Helicobacter pylori SS1 by standard agar dilution method; format: functional
Procedure, shortened: (§1)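 Inoculum: H. pylori swabbed into sterile saline to 2.0 McFarland turbidity. Plates incubated at 37 °C under microaerobic gas (85% N₂, 10% CO₂, 5% O₂), read after 3 days. Compound-free agar as control.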

Helicobacter pylori [3] = assay: Antimicrobial activity against Helicobacter pylori ATCC 43504 by standard agar dilution method; format: functional; procedure, shortened: as §1
[4] = Inhibition of Helicobacter pylori FabZ
Procedure, shortened: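 Spectrophotometric HpFabZ assay following the drop in A260 as crotonoyl-CoA converts to β-hydroxybutyryl-CoA. Compounds in 1% DMSO preincubated with enzyme 1 h before starting the reaction. IC50 from logistic fit of dose-response inhibition data. Means of three determinations.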

inhibition (Helicobacter pylori [1]) | MIC (Helicobacter pylori [2]) | MIC (Helicobacter pylori [3]) | IC50 [4] | SMILES
62.1% | – | – | – | O=C(N/N=C/c1cc(Br)c(O)c(Br)c1)c1cccnc1
15.1% | – | – | – | O=C(N/N=C/c1ccc(O)cc1)c1cccnc1
93.8% | > 100 µg/mL | > 100 µg/mL | – | O=C(N/N=C/c1cc(Br)c(O)c(Br)c1O)c1ccc(Cl)cc1
– | 50 µg/mL (≈ 92.1 µM) | 100 µg/mL (≈ 184 µM) | 3.55 µM | O=C(N/N=C/c1cc(Br)c(O)c(Br)c1O)c1ccc2cc(Br)ccc2c1
10% | – | – | – | COCCN1C(=O)/C(=C\c2ccc(-c3ccc(Cl)c(C(=O)OC)c3)o2)S/C1=N/c1ccccc1F
inactive | – | – | – | COCCN1C(=O)/C(=C\c2ccc(-c3ccc(Cl)c(C(=O)OC)c3)o2)S/C1=N/c1ccc(F)cc1
– | > 100 µg/mL | > 100 µg/mL | 42.7 µM | O=C(N/N=C/c1cc(Br)c(O)c(Br)c1O)c1ccc(-c2ccc(O)cc2)cc1
inactive | – | – | – | COC(=O)c1cc(-c2ccc(/C=C3/S/C(=N/c4ccccc4)N(CCCN(C)C)C3=O)o2)ccc1Cl
inactive | – | – | – | COCCN1C(=O)/C(=C\c2ccc(-c3ccc(Cl)cc3)o2)S/C1=N/c1ccccc1
72% | – | – | – | O=C(N/N=C/c1cc(Br)c(O)c(Br)c1O)c1cccs1
inactive | – | – | – | COCCN1C(=O)/C(=C\c2ccc(-c3ccc(Cl)c(C(=O)OC)c3)o2)S/C1=N/c1ccc(Br)cc1
– | 100 µg/mL (≈ 199 µM) | 50 µg/mL (≈ 99.6 µM) | 3.75 µM | O=C(N/N=C/c1cc(Br)c(O)c(Br)c1O)c1ccc2c(c1)Cc1ccccc1-2
92.6% | 50 µg/mL (≈ 108 µM) | 100 µg/mL (≈ 215 µM) | – | O=C(N/N=C/c1cc(Br)c(O)c(Br)c1O)c1ccc2ccccc2c1
inactive | – | – | – | COCCN1C(=O)/C(=C\c2ccc(-c3ccc(Cl)c(C(=O)OC)c3)o2)S/C1=N/c1ccccc1OC
25.6% | – | – | – | O=C(N/N=C/c1ccc(O)cc1O)c1cccnc1
– | 100 µg/mL (≈ 208 µM) | 100 µg/mL (≈ 208 µM) | 8.77 µM | O=C(N/N=C/c1cc(Br)c(O)c(Br)c1O)c1ccc2cc(O)ccc2c1
– | inactive | inactive | 12.8 µM | O=C(N/N=C/c1cc(Br)c(O)c(Br)c1O)c1ccc(Oc2ccccc2)cc1
inactive | – | – | – | COCCN1C(=O)/C(=C\c2ccc(-c3ccc(Cl)c(C(=O)OC)c3)o2)S/C1=N/c1ccc(OC)cc1
inactive | – | – | – | COCCN1C(=O)/C(=C\c2ccc(-c3ccc(Cl)c(C(=O)OC)c3)o2)S/C1=N/c1cccc(F)c1
inactive | – | – | – | COCCN1C(=O)/C(=C\c2ccc(-c3ccc(Cl)c(C(=O)OC)c3)o2)S/C1=N/c1ccccc1Br
63.9% | – | – | – | COCCN1C(=O)/C(=C\c2ccc(-c3ccc(Cl)c(C(=O)O)c3)o2)S/C1=N/c1ccccc1
39.4% | – | – | – | O=C(N/N=C/c1cc(Br)c(O)c(Br)c1O)c1ccco1
64.4% | – | – | – | COc1c(Br)cc(/C=N/NC(=O)c2cccnc2)c(OC)c1Br
85% | – | – | 6.43 µM | O=C(N/N=C/c1cc(Br)c(O)c(Br)c1O)c1ccc(F)cc1

inhibition (Helicobacter pylori [1]) | MIC (Helicobacter pylori [2]) | MIC (Helicobacter pylori [3]) | IC50 [4] | SMILES
12.6% | – | – | – | COCCN1C(=O)/C(=C\c2ccc(-c3ccc(Cl)c(C(=O)OC)c3)o2)S/C1=N/c1cccc(OC)c1
12% | – | – | – | COCCN1C(=O)/C(=C\c2ccc(-c3ccc(Cl)c(C(=O)OC)c3)o2)S/C1=N/c1cccc(Br)c1
23.3% | – | – | – | O=C(N/N=C/c1cc(Br)c(O)c(Br)c1O)c1cccc(F)c1
81.4% | – | – | – | COc1ccc(C(=O)N/N=C/c2cc(Br)c(O)c(Br)c2O)cc1
15.4% | – | – | – | COCCN1C(=O)/C(=C\c2ccc(-c3ccc(Cl)c(C(=O)O)c3)o2)S/C1=N/c1ccc(OC)cc1
38.8% | – | – | – | O=C(N/N=C/c1cc(Br)c(O)c(Br)c1O)c1ccccc1
71.4% | – | – | 39.8 µM | O=C(N/N=C/c1cc(Br)c(O)c(Br)c1O)c1cccnc1
19.9% | – | – | – | COCCN1C(=O)/C(=C\c2ccc(-c3ccc(Cl)c(C(=O)OC)c3)o2)S/C1=N/c1cccc(C(F)(F)F)c1
– | 100 µg/mL (≈ 182 µM) | 50 µg/mL (≈ 90.9 µM) | 2.13 µM | O=C(N/N=C/c1cc(Br)c(O)c(Br)c1O)c1cc(C(F)(F)F)cc(C(F)(F)F)c1
87% | 100 µg/mL (≈ 208 µM) | 100 µg/mL (≈ 208 µM) | 1.97 µM | O=C(N/N=C/c1cc(Br)c(O)c(Br)c1O)c1ccc2ccccc2c1O
inactive | – | – | – | COC(=O)c1cc(-c2ccc(/C=C3/S/C(=N/c4ccccc4)N(CCN4CCCC4)C3=O)o2)ccc1Cl
inactive | – | – | – | CCN(CC)CCN1C(=O)/C(=C\c2ccc(-c3ccc(Cl)c(C(=O)OC)c3)o2)S/C1=N/c1ccccc1
74.4% | 50 µg/mL (≈ 106 µM) | 100 µg/mL (≈ 213 µM) | – | CC(C)(C)c1ccc(C(=O)N/N=C/c2cc(Br)c(O)c(Br)c2O)cc1
32.2% | – | – | – | COCCN1C(=O)/C(=C\c2ccc(-c3ccc(Cl)c(C(=O)O)c3)o2)S/C1=N/c1ccc2ccccc2c1
50% | – | – | – | O=C(Cc1ccc(O)cc1)N/N=C/c1cc(Br)c(O)c(Br)c1O
inactive | – | – | – | COCCN1C(=O)/C(=C\c2ccc(-c3cc(C(=O)OC)ccc3Cl)o2)S/C1=N/c1ccccc1
– | 100 µg/mL (≈ 208 µM) | 100 µg/mL (≈ 208 µM) | 0.86 µM | O=C(N/N=C/c1cc(Br)c(O)c(Br)c1O)c1cc2ccccc2cc1O
15.2% | – | – | – | CC(=O)N/N=C/c1cc(Br)c(O)c(Br)c1O
inactive | – | – | – | COCCN1C(=O)/C(=C\c2ccc(-c3ccc(Cl)c(C(=O)OC)c3)o2)S/C1=N/c1ccccc1C(F)(F)F
36.4% | – | – | – | O=C(N/N=C/c1cc(Br)c(O)c(Br)c1O)c1ccncc1
inactive | – | – | – | COCCN1C(=O)/C(=C\c2ccc(-c3ccc(Cl)c(C(=O)OC)c3)o2)S/C1=N/c1ccccc1
inactive | – | – | – | COCCN1C(=O)/C(=C\c2ccc(-c3ccc(Cl)c(C(=O)OC)c3)o2)S/C1=N/c1ccc(C(F)(F)F)cc1
96% | 100 µg/mL (≈ 203 µM) | 100 µg/mL (≈ 203 µM) | – | O=C(N/N=C/c1cc(Br)c(O)c(Br)c1O)c1cccc(Br)c1
94.2% | 100 µg/mL (≈ 203 µM) | 100 µg/mL (≈ 203 µM) | – | O=C(N/N=C/c1cc(Br)c(O)c(Br)c1O)c1ccc(Br)cc1
